The results in this text go back to ChEMBL document CHEMBL1268999, “Triazolyl tryptoline derivatives as β-secretase inhibitors” (Bioorg Med Chem Lett, 2010).

For data set [1], the target named is T1, Beta-secretase 1 (Homo sapiens, UniProt P56817). The data set is described as follows: Inhibition of human BACE1 at 5 uM. In short, it runs like this: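 Recombinant human BACE1 enzymatic assay with a FRET substrate (fluorescence resonance energy transfer read-out). Candidates were crude Cu(I)-catalysed azide–alkyne products made in microtiter plates with more than 80% conversion by LC–MS. They were diluted in 50 mM sodium acetate (pH 4.5) to 25 mM stocks, based on azide input.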

Data set [2] is described as follows: Solubility of the compound. It is filed as physicochemical. In short, it runs like this: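 Aqueous solubility reported as a categorical level on a 0–3 scale, where 0 = extremely low and 3 = good.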
For data set [3], the system named is Hepatocyte. In words: Toxicity in hepatocytes. It is filed as cell-based.
The nature of data set [4]: Protein binding in plasma. It is filed as ADME, cell-free. The conditions noted are these: read-out: PPB. In a few lines: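 Plasma protein binding reported as a categorical level: 1 = binding >90%; 2 = binding >95%.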
Data set [5] deals with Cytochrome P450 2D6 (Homo sapiens, UniProt P10635). In words: Inhibition of CYP2D6. It is filed as ADME. In short, it runs like this: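 CYP2D6 inhibition reported as a categorical score, where 0 = non-inhibitor.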
In data set [6] the test system is Rattus norvegicus. The data set is described as follows: Toxicity in po dosed rat. It is filed as organism-based. The conditions noted are these: in vivo.
For data set [7], the target named is Cathepsin D (Homo sapiens, UniProt P07339). The data set is described as follows: Inhibition of human recombinant Cathepsin D by FRET assay.
Data set [8] concerns the target T1, Beta-secretase 1. The data set is described as follows: Inhibition of human recombinant BACE1 by FRET assay. In a few lines:
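Recombinant human BACE1 assayed by fluorescence resonance energy transfer (FRET) cleavage of a FRET substrate. They were diluted in 50 mM sodium acetate (pH 4.5) to 25 mM stocks, based on azide input. A purified resynthesised compound was also tested.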

The structures appear in SMILES notation. Some results are limits rather than exact numbers.

T1 sequence (P56817 whole entry): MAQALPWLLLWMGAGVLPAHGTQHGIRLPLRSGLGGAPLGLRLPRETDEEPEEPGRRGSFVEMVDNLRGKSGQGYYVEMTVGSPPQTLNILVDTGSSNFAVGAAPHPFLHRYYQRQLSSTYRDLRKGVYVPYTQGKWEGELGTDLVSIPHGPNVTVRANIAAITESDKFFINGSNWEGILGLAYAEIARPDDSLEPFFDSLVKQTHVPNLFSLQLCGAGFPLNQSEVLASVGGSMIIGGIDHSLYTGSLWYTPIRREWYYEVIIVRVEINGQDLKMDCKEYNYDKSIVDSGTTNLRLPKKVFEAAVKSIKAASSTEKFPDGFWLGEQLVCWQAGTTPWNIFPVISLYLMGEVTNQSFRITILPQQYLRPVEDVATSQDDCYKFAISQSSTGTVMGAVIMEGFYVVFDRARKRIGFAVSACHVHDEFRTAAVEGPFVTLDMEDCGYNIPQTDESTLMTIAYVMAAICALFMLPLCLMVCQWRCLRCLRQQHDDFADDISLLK
Sequence of Cytochrome P450 2D6 (P10635 whole entry): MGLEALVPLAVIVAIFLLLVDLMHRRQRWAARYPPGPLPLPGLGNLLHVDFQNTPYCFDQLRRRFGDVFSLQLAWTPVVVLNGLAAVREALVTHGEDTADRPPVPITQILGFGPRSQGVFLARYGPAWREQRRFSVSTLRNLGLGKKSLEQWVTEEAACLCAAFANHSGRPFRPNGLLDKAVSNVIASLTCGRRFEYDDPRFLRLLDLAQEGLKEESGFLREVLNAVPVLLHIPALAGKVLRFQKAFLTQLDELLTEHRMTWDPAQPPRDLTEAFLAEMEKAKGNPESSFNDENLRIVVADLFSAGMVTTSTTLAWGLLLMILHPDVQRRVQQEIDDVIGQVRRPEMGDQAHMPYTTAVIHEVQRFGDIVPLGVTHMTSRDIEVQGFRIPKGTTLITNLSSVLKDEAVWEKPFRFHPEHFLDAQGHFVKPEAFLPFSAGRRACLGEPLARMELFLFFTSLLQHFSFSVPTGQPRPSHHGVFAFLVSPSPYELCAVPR
Sequence of Cathepsin D (P07339 65-162 limits assumed): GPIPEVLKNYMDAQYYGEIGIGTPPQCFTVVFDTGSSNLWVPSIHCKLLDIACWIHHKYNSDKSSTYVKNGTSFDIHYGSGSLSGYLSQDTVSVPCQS
Sequence of Cathepsin D (P07339 169-412 limits assumed): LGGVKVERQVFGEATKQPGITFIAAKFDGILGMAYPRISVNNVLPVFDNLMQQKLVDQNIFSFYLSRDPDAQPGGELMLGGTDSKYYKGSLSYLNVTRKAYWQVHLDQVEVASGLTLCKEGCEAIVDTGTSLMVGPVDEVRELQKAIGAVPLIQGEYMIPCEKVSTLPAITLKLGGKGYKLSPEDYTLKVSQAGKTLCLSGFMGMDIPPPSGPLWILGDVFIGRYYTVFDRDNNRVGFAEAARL

Usually inhibition stands for the percentage by which the read-out fell short of the control. A lower inhibition goes with a response near the control. Regarding `c1ccc2c3c([nH]c2c1)CN[C@H](Cn1cc(COC2CCCCO2)nn1)C3` (some centres undefined), in data set [1], the inhibition was less than 50%.

As to `OC1(c2cn(C[C@@H]3Cc4c([nH]c5ccccc45)CN3)nn2)c2ccccc2-c2ccccc21`, the inhibition in data set [1] is less than 50%.

`CC(=O)c1ccc(-c2cn(C[C@@H]3Cc4c([nH]c5ccccc45)CN3)nn2)cc1` returned an inhibition in data set [1] of less than 50%.

Turning to `Cc1ccc(-c2cn(C[C@@H]3Cc4c([nH]c5ccccc45)CN3)nn2)cc1`, the inhibition in data set [1] is less than 50%.

In data set [1], `CC(=O)CC(=O)NCc1cn(C[C@@H]2Cc3c([nH]c4ccccc34)CN2)nn1` displayed an inhibition of less than 50%.

With `Cc1nnc(SCc2cn(C[C@@H]3Cc4c([nH]c5ccccc45)CN3)nn2)s1`, the inhibition in data set [1] is less than 50%.

The compound `CCOC(OCC)c1cn(C[C@@H]2Cc3c([nH]c4ccccc34)CN2)nn1` returned an inhibition in data set [1] of less than 50%.

Compound `c1ccc2c3c([nH]c2c1)CN[C@H](Cn1cc(-c2ccsc2)nn1)C3` came in with an inhibition in data set [1] of less than 50%.

Consider `N#CCCc1cn(C[C@@H]2Cc3c([nH]c4ccccc34)CN2)nn1`, for which the inhibition in data set [1] was less than 50%.

In data set [1], `c1ccc2c3c([nH]c2c1)CN[C@H](Cn1cc(COC[C@H]2CO2)nn1)C3` returned an inhibition of less than 50%.

For `OC(c1ccccc1)c1cn(C[C@@H]2Cc3c([nH]c4ccccc34)CN2)nn1` (some centres undefined), the inhibition in data set [1] was less than 50%.

Consider `c1ccc2c3c([nH]c2c1)CN[C@H](Cn1cc(Cn2ccnc2)nn1)C3`, for which the inhibition in data set [1] is less than 50%.

For the compound `c1ccc(-c2ccc(-c3cn(C[C@@H]4Cc5c([nH]c6ccccc56)CN4)nn3)cc2)cc1`, the inhibition in data set [1] is less than 50%.

For the compound `OC/C=C/c1cn(C[C@@H]2Cc3c([nH]c4ccccc34)CN2)nn1`, the inhibition in data set [1] is less than 50%.

Turning to `OC1(c2cn(C[C@@H]3Cc4c([nH]c5ccccc45)CN3)nn2)CCCC1`, in data set [1], the inhibition was less than 50%.

For `CC[C@H]1CN2CCc3c([nH]c4ccccc34)[C@H]2C[C@@H]1C[C@@H]1NCCc2c1[nH]c1ccccc21`, the solubility result in data set [2] is listed as “Insoluble”. The Activity entry in data set [3] was “Toxic”. Also, in data set [4], the fraction unbound is less than 0.05. For the same compound, the “inhibition (INH)” value in data set [5] was “Not Active”. The compound further registered an LD50 in data set [6] of 235.5 µg/g.

With `c1ccc(SCc2cn(C[C@@H]3Cc4c([nH]c5ccccc45)CN3)nn2)cc1`, in data set [1], the inhibition is less than 50%.

`c1ccc2c(-c3cn(C[C@@H]4Cc5c([nH]c6ccccc56)CN4)nn3)cccc2c1`: the inhibition in data set [1] is less than 50%.

`Nc1cccc(-c2cn(C[C@@H]3Cc4c([nH]c5ccccc45)CN3)nn2)c1` displayed an inhibition in data set [1] of less than 50%.

With `CC(O)c1cn(C[C@@H]2Cc3c([nH]c4ccccc34)CN2)nn1` (some centres undefined), in data set [1], the inhibition was less than 50%.

`CCCC(O)c1cn(C[C@@H]2Cc3c([nH]c4ccccc34)CN2)nn1` (some centres undefined) displayed an inhibition in data set [1] of less than 50%.

As for `c1ccc2c3c([nH]c2c1)CNCC3` [TRYPTOLINE], in data set [2], the solubility result was “Soluble”. In addition, in data set [3], the Activity result is on record as “Non-toxic”. Moreover, the fraction unbound in data set [4] is less than 0.1. The “inhibition (INH)” value in data set [5] was “Not Active”. In data set [6], the LD50 turned out to be 701500 µg/g.

In turn, `Fc1cc(F)cc(-c2cn(C[C@@H]3Cc4c([nH]c5ccccc45)CN3)nn2)c1` returned an inhibition in data set [1] of less than 50%.

In general, IC50 refers to the point on the concentration scale where inhibition reaches its midpoint. On to `COc1ccc2cc(-c3cn(C[C@@H]4Cc5c([nH]c6ccccc56)CN4)nn3)ccc2c1`, for which the IC50 was greater than 100 µM in data set [7] and 1.49 µM in data set [8]. In data set [1], the inhibition was greater than 50%.
